Experimental data published in the M2OR odorant receptor database.

How the values were obtained:
Details in all cases: stereoisomer not certain
OR5K1 (Homo sapiens) = target: T1, OR5K1 (Homo sapiens) (UniProt Q8NHB7)
T1 sequence (whole entry): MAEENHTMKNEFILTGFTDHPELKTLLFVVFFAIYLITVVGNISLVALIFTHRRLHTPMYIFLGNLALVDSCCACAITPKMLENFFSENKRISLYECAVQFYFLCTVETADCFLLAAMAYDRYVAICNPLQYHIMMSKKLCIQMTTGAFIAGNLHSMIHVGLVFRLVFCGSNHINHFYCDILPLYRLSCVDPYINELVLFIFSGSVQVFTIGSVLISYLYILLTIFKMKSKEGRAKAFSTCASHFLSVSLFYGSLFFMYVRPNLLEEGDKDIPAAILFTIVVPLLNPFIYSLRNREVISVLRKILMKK
Summary of the method: (§1)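 Transient luciferase assays in mammalian cell lines were common, though methods varied by source. The values come from published papers and their supplementary material, with extra details from the original authors when needed. Responsive refers to a measured signal the original authors judged statistically different from baseline, and non-responsive (inactive) to the remainder.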

OR5K2 (Homo sapiens) = target: T2, OR5K2 (Homo sapiens) (UniProt Q8NHB8)
T2 sequence (whole entry): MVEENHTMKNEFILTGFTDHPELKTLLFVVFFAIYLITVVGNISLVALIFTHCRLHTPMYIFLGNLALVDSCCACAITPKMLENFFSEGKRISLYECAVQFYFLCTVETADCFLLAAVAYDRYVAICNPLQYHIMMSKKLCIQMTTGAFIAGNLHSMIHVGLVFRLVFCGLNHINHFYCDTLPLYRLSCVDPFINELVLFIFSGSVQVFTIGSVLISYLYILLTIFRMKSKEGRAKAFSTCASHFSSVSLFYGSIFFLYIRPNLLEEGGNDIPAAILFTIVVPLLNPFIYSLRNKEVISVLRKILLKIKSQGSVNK
Summary of the method: as §1

OR5K3 (Homo sapiens) = target: T3, OR5K3 (Homo sapiens) (UniProt A6NET4)
T3 sequence (whole entry): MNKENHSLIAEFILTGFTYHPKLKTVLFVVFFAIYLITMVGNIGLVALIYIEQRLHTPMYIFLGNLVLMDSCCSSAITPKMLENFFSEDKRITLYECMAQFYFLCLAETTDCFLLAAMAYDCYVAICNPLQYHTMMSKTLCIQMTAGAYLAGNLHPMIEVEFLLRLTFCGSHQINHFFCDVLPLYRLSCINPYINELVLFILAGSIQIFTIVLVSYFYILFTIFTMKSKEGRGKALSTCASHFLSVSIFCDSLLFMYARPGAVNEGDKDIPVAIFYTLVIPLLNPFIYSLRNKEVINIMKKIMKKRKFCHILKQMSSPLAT
Summary of the method: as §1

OR5K4 (Homo sapiens) = target: T4, OR5K4 (Homo sapiens) (UniProt A6NMS3)
T4 sequence (whole entry): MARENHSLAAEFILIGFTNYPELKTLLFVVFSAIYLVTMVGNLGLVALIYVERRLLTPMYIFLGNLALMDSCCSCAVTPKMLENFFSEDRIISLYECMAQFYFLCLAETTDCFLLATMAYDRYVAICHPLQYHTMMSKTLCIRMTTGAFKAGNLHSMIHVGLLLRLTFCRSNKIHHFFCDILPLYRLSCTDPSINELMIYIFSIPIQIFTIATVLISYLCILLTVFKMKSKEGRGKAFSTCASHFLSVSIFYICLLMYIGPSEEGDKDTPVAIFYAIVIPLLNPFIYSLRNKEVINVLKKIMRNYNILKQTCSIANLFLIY
Summary of the method: as §1

OR5H2 = test system: T5, OR5H2
T5 sequence (whole entry): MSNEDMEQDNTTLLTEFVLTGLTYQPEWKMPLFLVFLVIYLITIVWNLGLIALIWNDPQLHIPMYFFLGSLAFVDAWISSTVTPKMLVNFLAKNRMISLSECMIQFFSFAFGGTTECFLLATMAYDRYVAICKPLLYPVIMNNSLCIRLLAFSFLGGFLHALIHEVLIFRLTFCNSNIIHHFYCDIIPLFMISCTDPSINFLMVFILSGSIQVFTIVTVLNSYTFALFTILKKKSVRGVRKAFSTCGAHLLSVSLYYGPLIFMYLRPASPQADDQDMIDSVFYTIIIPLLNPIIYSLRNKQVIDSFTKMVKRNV
Summary of the method: as §1

OR5H6 (Homo sapiens) = target: T6, OR5H6 (Homo sapiens) (UniProt Q8NGV6)
T6 sequence (whole entry): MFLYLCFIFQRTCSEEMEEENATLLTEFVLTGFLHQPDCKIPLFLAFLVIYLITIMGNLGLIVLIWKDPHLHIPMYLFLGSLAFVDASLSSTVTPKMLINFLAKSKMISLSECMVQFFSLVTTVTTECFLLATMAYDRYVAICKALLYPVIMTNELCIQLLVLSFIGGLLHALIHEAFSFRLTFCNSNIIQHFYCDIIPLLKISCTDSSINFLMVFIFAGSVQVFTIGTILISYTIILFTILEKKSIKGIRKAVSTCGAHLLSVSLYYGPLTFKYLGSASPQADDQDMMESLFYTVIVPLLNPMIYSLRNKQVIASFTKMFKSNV
Summary of the method: as §1

OR5J2 (Homo sapiens) = target: T7, OR5J2 (Homo sapiens) (UniProt Q8NH18)
T7 sequence (whole entry): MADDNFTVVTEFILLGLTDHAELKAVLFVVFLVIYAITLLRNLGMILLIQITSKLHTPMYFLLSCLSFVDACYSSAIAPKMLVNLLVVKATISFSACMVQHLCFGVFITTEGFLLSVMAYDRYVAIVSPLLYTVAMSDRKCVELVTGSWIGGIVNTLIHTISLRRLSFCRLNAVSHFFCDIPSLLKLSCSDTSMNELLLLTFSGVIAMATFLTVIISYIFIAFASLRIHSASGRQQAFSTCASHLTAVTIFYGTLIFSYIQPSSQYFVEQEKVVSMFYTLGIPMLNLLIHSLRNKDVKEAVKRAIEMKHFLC
Summary of the method: as §1

OR5L1 (Homo sapiens) = target: T8, OR5L1 (Homo sapiens) (UniProt Q8NGL2)
T8 sequence (whole entry): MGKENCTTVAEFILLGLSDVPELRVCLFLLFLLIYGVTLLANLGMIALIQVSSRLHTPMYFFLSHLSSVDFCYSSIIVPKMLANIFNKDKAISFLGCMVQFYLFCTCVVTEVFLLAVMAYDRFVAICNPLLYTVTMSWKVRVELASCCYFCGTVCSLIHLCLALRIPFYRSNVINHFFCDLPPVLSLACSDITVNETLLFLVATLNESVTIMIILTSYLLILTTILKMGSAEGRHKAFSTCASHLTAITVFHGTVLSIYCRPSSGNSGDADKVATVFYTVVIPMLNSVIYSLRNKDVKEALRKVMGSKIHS
Summary of the method: as §1

OR5L2 (Homo sapiens) = target: T9, OR5L2 (Homo sapiens) (UniProt Q8NGL0)
T9 sequence (whole entry): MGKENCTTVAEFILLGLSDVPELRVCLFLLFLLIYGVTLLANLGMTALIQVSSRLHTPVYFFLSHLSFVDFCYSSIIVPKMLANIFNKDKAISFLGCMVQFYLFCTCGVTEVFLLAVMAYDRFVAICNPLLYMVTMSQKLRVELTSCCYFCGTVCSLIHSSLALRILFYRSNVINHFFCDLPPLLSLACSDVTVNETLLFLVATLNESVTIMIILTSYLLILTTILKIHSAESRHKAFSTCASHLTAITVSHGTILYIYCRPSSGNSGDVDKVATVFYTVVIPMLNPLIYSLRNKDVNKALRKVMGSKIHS
Summary of the method: as §1

OR5M1 (Homo sapiens) = target: T10, OR5M1 (Homo sapiens) (UniProt Q8NGP8)
T10 sequence (whole entry): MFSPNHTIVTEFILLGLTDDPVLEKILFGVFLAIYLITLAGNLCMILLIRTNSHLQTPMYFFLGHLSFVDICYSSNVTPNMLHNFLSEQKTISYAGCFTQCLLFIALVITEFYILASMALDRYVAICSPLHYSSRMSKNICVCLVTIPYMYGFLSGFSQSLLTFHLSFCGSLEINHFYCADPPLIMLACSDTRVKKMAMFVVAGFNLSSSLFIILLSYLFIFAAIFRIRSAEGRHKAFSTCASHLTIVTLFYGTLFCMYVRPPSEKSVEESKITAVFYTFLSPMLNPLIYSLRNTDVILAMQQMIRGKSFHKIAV
Summary of the method: as §1

OR5M10 (Homo sapiens) = target: T11, OR5M10 (Homo sapiens) (UniProt Q6IEU7)
T11 sequence (whole entry): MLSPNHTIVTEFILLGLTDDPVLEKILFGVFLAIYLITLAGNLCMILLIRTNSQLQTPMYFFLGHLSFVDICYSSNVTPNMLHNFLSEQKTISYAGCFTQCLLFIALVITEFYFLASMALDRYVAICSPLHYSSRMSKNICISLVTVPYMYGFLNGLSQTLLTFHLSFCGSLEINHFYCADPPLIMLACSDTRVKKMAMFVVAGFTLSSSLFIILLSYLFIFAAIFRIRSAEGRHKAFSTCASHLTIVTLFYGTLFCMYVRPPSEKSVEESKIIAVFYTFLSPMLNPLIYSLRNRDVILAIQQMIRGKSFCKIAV
Summary of the method: as §1

OR5M11 (Homo sapiens) = target: T12, OR5M11 (Homo sapiens) (UniProt Q96RB7)
T12 sequence (whole entry): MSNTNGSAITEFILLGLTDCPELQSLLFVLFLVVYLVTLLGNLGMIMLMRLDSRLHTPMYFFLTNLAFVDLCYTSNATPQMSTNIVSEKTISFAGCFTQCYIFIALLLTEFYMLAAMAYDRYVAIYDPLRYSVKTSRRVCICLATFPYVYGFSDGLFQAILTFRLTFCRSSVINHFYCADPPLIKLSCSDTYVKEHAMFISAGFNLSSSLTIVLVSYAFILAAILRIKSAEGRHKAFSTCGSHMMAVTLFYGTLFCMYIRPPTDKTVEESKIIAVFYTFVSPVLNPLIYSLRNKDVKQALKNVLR
Summary of the method: as §1

OR5M3 (Homo sapiens) = target: T13, OR5M3 (Homo sapiens) (UniProt Q8NGP4)
T13 sequence (whole entry): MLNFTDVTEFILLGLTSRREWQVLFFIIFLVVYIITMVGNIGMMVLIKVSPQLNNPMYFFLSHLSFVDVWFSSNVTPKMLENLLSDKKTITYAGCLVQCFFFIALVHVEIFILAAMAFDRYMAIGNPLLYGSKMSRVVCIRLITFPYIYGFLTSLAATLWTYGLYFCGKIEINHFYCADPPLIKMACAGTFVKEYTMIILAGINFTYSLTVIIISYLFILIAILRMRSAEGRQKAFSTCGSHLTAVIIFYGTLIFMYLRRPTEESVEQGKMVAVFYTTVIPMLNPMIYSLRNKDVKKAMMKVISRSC
Summary of the method: as §1
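Note: active if original authors judged signal statistically different from baseline.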

Row | Compound | odorant receptor agonist call (OR5K1 (Homo sapiens)) | odorant receptor agonist call (OR5K2 (Homo sapiens)) | odorant receptor agonist call (OR5K3 (Homo sapiens)) | odorant receptor agonist call (OR5K4 (Homo sapiens)) | odorant receptor agonist call (OR5H2) | odorant receptor agonist call (OR5H6 (Homo sapiens)) | odorant receptor agonist call (OR5J2 (Homo sapiens)) | odorant receptor agonist call (OR5L1 (Homo sapiens)) | odorant receptor agonist call (OR5L2 (Homo sapiens)) | odorant receptor agonist call (OR5M1 (Homo sapiens)) | odorant receptor agonist call (OR5M10 (Homo sapiens)) | odorant receptor agonist call (OR5M11 (Homo sapiens)) | odorant receptor agonist call (OR5M3 (Homo sapiens))
1 | Cc1cncc(C)n1 | active | inactive | inactive | inactive |  |  |  |  |  |  |  |  | 
2 | C=Cc1cnccn1 | active | inactive | inactive | inactive |  |  |  |  |  |  |  |  | 
3 | CCCCCC(S)C(C)CO (configuration not stated) | inactive | inactive | inactive | inactive | inactive | inactive | inactive | inactive | inactive | inactive | inactive | inactive | inactive
4 | CCc1nccnc1C(C)=O | active | inactive | inactive | inactive |  |  |  |  |  |  |  |  | 
5 | CC(=O)c1cnccn1 | active | inactive | inactive | inactive |  |  |  |  |  |  |  |  | inactive
6 | CCc1ncc(C)nc1CC | active | inactive | inactive | inactive |  |  |  |  |  |  |  |  | inactive
7 | CCCCC(S)C(C)CO (configuration not stated) | inactive | inactive | inactive | inactive | inactive | inactive | inactive | inactive | inactive | inactive | inactive | active | inactive
8 | Cc1cnccn1 | active | inactive | inactive | inactive |  |  |  |  |  |  |  |  | 
